Compounds with a hit are over-represented: about 2.2% of the library has one in this group of screens.
V-ATPase pH = yeast V-ATPase proton transport regulation by pHLuorin; response, % at 10 µM; AID 504577; hit rate 0.37% among 350,000; S. cerevisiae, pHLuorin cytosolic pH fluorescence; in the data active = response mostly above about 7.3%, no sharp cut-off; inactive = mostly below about 5.4%; also: actives read high
GalR3 antagonist = blocks the human galanin receptor 3 | O60755 | HEK293 GalR3-CNG cAMP membrane potential fluorescence; galR3 body fused to GalR1 C-terminus | inhibition, % at 3 µM | hit rate 0.44% among 360,000 | AID 651719;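 active = inhibition above the screen-wide average plus 3 SD, cut at about 13% in these data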;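 also: forskolin and galanin both at EC90 stimulate the cells; cAMP rise reported by CNG channel membrane potential dye signal; 0% = forskolin plus galanin with DMSO and 100% = forskolin alone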
Target sequence (O60755 1-299 limits assumed): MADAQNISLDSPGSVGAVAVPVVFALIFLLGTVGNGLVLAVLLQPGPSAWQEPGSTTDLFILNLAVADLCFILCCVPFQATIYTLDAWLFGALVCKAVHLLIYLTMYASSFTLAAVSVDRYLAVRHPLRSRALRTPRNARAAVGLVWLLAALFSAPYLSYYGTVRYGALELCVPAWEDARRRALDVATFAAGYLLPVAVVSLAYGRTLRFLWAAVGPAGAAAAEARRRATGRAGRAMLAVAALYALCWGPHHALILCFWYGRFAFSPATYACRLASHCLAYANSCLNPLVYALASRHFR
NR2E3 ag-1 = activates human photoreceptor nuclear receptor NR2E3. hit rate 0.12% among 320,000. AID 2300. Q9Y5X4. GST-NR2E3/biotin-RetCOR TR-FRET, 1536-well. inhibition of corepressor binding, % at 4.78 µM;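 active = percent inhibition above the cutoff of mean plus 3 SD of all tested compounds, set per screening campaign, cut at about 20% in these data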;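 also: 0% = DMSO wells and 100% = biotin wells as full block of FRET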
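System: GST-tagged NR2E3 plus biotinylated RetCOR corepressor; Buffer or medium: pH 7.5 Tris-based buffer; Probe or stimulus: RetCOR corepressor, biotinylated, 7 nM; Doses: compound at 4.8 µM, single dose; Schedule: 5 h incubation at 4 °C; Technique: time-resolved FRET; Evaluation: percent inhibition of TR-FRET ratio; Replication: one well per compound, singlicate testing.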
NR2E3 ag-2 = activates human NR2E3 receptor. Q9Y5X4. CHO-S Gal4-NCOR/VP16-NR2E3 two-hybrid, luciferase. hit rate 0.35% among 360,000. inhibition of corepressor binding, % at 3.98 µM. AID 602229;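 active = inhibition above the mean of all tested compounds plus 3 SD, cut at about 70% in these data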;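 also: 0% = DMSO with NR2E3 transfected cells and 100% = cells lacking NR2E3 construct; higher means lower luciferase signal from less NR2E3 corepressor binding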
Env fusion inh = inhibitors of HIV Env-mediated cell fusion; HeLa-JRFL Env/CEM21 cell fusion, luciferase; inhibition, % at 12.3 µM; hit rate 1.1% among 360,000; AID 651610;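 active = mean replicate inhibition score of at least 50 and every replicate individually at or above 50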;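 also: 0% = plate neutral controls and 100% = maraviroc near 300 nM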
GAA850 FXN act = activators of GAA850 frataxin (FXN) promoter. HEK293 lucGAA850 FXN promoter luciferase reporter, 24 h; percent of 10 µM SAHA response. AID 540364. hit rate 0.56% among 360,000. activation, % at 6 µM;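 active = activation above the average of all compounds screened plus 3 SD, cutoff fixed separately per campaign, cut at about 7.5% in these data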;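 also: 0% = DMSO wells and 100% = 10 µM SAHA wells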
* marks the source's active call; other numbers are inactive results; . = no result given; ! = a repeat was not active; [ ] = another dose, or the depositor's remark.

SMILES | V-ATPase pH | GalR3 antagonist | NR2E3 ag-1 | NR2E3 ag-2 | Env fusion inh | GAA850 FXN act
COc1cccc(S(=O)(=O)Nc2ccc3c(c2)[C@@H]2C[C@@H](CC(=O)O)O[C@@H](CO)[C@@H]2O3)c1 | . | . | . | . | -31[16.7 µM] | .
CCN(CCCn1c(SCC#N)nc2ccccc2c1=O)c1ccccc1 | 3 | -7 | -1 | -12 | 62* | 1
Cc1cc2c3c(c1)C1(SCC(=O)N1c1ccc(F)cc1)C(=O)N3C(C)(C)CC2C (stereo not drawn) | -7 | -6 | 5 | 2 | 69* | 3
COc1ccc(Nc2ncc(C(=O)O)c3ccccc23)cc1 | 0 | -4 | -1 | -9 | -38 | 0
C[n+]1c2n(c3ccccc31)N=C(c1ccccc1)CS2 | 0 | -6 | -2 | -21 | 61*! | 2
c1csc(C(c2nnnn2C2CCCCC2)N2CCCC3(CCCCC3)C2)c1 (stereo not drawn) | 1 | -3 | -2 | 12 | 115* | -1
COCCn1c(SCC(=O)NC(=O)NC(C)(C)C)nc2ccccc21 | 3 | -4 | 5 | -12 | 123* | 2
NC(Cc1ccc(C(F)(F)F)cc1)c1csc(NC(=O)Nc2ccccc2Cl)n1 (stereo not drawn) | . | 1 | . | 12 | 58* | 0
CSCc1cc(N2CCOCC2)nc(SCc2ccc(Cl)c(Cl)c2)n1 | 2 | -1 | -1 | -1 | 63* | 7
CCCN1C[C@@H](C)[C@@H](OC)CN(C)C(=O)c2cc(NC(=O)c3ccc(F)cc3)ccc2OC[C@@H]1C | . | . | . | . | -9[16.7 µM] | .
C[C@@H]1CN([C@@H](C)CO)C(=O)c2c(c3ccccc3n2C)-c2ccccc2CO[C@@H]1CN(C)C(=O)CCC(F)(F)F | . | . | . | . | -15[16.7 µM] | .
O=C(NC1CCC1)[C@@H]1[C@@H](CO)[C@@H]2Cn3c(cccc3=O)[C@@H]2N1CCc1ccccc1 | . | . | . | . | 23[16.7 µM] | .
O=C(c1ccc(C(F)(F)F)cc1)N1CCC(=O)N(C(COCc2ccccc2)Cc2ccccc2)CC1 (stereo not drawn) | -3 | -5 | 3 | -17 | 63* | -2
C=CCNC(=S)NNC(=O)c1ccc([N+](=O)[O-])cc1 | 4 | -1 | 2 | -3 | -14 | -2
N#CCCN(C(=O)CSc1nc2ccccc2c(=O)[nH]1)c1ccc(F)cc1 | 0 | -4 | . | -1 | 81* | 0
COCC(=O)Nc1ccc2c(c1)C(=O)N(C)C[C@H](OC)[C@@H](C)CN(CCC(F)(F)F)[C@@H](C)CO2 | . | . | . | . | -14[16.7 µM] | .
CCCN(C)C[C@@H]1Oc2ncc(C#CC3CC3)cc2C(=O)N([C@@H](C)CO)C[C@@H]1C | . | . | . | . | 16[16.7 µM] | .
O=[N+]([O-])c1nn(-c2ccc3c(c2)OCCO3)n(O)c1=NCCCO | -1 | -2 | -2 | 15 | -16 | 0
COc1ccccc1NS(=O)(=O)c1cccc(NC(=O)NCCCl)c1 | -1 | -10 | 0 | -9 | 7 | 1
CCOC(=O)C1CCCN(C(=O)c2ccc3c(c2)C(C)(C)CCC3(C)C)CC1 (stereo not drawn) | . | -8 | . | 12 | 60* | 3
NC(CCc1ccccc1)c1csc(NC(=O)Nc2cccc(C(F)(F)F)c2)n1 (stereo not drawn) | . | -7 | . | 9 | 55* | 2
Cc1ccccc1Cn1cnc2c(cnn2C(C)(C)C)c1=O | 0 | -3 | -1 | 5 | . | 4
CCC(C)C(=O)Nc1nnc(SCC(=O)Nc2ccc(F)cc2)s1 (stereo not drawn) | -1 | 0 | -1 | -4 | -10 | 0
COc1ccccc1-c1ccc2c(c1)C(C)(Cc1cc(Cl)ccc1C(F)(F)F)C(=O)N2 (stereo not drawn) | . | -5 | . | 17 | -3 | -1
COc1ccc(-c2nn(C)c(=O)c3ccccc23)cc1NC(=O)COc1ccc(C)cc1 | -4 | 3 | 2 | -14 | 57* | -1
CCCCCCCN(c1ccccc1)[C@@H]1C[C@H]2CCCC(=O)N3CC[C@@H](C1)[C@@H]23 | -2 | -7 | . | -4 | 74* | -2
